Laboratory results published in ChEMBL document CHEMBL5252534, “Discovery of a Noncovalent, Mutant-Selective Epidermal Growth Factor Receptor Inhibitor” (J Med Chem, 2016).
Converted amounts (≈) assume the structure as drawn.

Experiments:
[1] = Apparent permeability across apical to basolateral side in dog MDCK cells; type: ADME, cell-based, Canis lupus familiaris
[2] = Clearance in human hepatocyte; type: ADME, cell-based; details: hepatocytes
Method in brief: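 Cryopreserved human hepatocytes used; intrinsic clearance converted to predicted hepatic clearance as (Q × Clint)/(Q + Clint) using liver blood flow Q.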

[3] = Clearance in human liver microsomes; type: ADME, Microsome
Method in brief: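 Incubation with human liver microsomes; intrinsic clearance scaled to predicted hepatic clearance as Clhep = (Q × Clint)/(Q + Clint), where Q is liver blood flow.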

[4] = target: T1, Epidermal growth factor receptor (Homo sapiens, UniProt P00533, 746-750DEL/T790M); experiment: Inhibition of human EGFR T790M/del (746 to 750 residues) mutant assessed as apparent inhibition constant using Fl-EEPLYWSFPAKKK-CONH2 peptide as substrate preincubated for 30 mins followed by addition of substrate and measured after 30 mins by Morrison plot analysis; details: read-out: Ki(app)
Method in brief: (§1)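 Biochemical kinase Ki determination; reported values are geometric means of at least two independent experiments.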

[5] = target: Epidermal growth factor receptor (Homo sapiens, UniProt P00533, L858R); experiment: Inhibition of human EGFR L858R mutant assessed as apparent inhibition constant using Fl-EEPLYWSFPAKKK-CONH2 peptide as substrate preincubated for 30 mins followed by addition of substrate and measured after 30 mins by Morrison plot analysis; details: read-out: Ki(app); method in brief: as §1
[6] = target: T2, Epidermal growth factor receptor (Homo sapiens, UniProt P00533, 746-750DEL); experiment: Inhibition of human EGFR del (746 to 750) mutant assessed as apparent inhibition constant using Fl-EEPLYWSFPAKKK-CONH2 as substrate preincubated for 30 mins followed by addition of substrate and measured after 30 mins by Morrison plot analysis; details: read-out: Ki(app); method in brief: as §1
[7] = target: T3, Epidermal growth factor receptor (Homo sapiens, UniProt P00533); experiment: Inhibition of wild type human EGFR assessed as apparent inhibition constant using Fl-EEPLYWSFPAKKK-CONH2 as substrate preincubated for 30 mins followed by addition of substrate and measured after 30 mins by Morrison plot analysis; details: read-out: Ki(app)
[8] = target: T3, Epidermal growth factor receptor; experiment: Inhibition of EGFR autophosphorylation in human NCI-H292 cells harboring harboring wild type EGFR preincubated for 60 mins followed by EGF stimulation and measured after 8 mins by SULFO-TAG based electrochemiluminescent assay; type: cell-based
Target sequence in this assay (P00533 25-1210 limits assumed, stated change not applied): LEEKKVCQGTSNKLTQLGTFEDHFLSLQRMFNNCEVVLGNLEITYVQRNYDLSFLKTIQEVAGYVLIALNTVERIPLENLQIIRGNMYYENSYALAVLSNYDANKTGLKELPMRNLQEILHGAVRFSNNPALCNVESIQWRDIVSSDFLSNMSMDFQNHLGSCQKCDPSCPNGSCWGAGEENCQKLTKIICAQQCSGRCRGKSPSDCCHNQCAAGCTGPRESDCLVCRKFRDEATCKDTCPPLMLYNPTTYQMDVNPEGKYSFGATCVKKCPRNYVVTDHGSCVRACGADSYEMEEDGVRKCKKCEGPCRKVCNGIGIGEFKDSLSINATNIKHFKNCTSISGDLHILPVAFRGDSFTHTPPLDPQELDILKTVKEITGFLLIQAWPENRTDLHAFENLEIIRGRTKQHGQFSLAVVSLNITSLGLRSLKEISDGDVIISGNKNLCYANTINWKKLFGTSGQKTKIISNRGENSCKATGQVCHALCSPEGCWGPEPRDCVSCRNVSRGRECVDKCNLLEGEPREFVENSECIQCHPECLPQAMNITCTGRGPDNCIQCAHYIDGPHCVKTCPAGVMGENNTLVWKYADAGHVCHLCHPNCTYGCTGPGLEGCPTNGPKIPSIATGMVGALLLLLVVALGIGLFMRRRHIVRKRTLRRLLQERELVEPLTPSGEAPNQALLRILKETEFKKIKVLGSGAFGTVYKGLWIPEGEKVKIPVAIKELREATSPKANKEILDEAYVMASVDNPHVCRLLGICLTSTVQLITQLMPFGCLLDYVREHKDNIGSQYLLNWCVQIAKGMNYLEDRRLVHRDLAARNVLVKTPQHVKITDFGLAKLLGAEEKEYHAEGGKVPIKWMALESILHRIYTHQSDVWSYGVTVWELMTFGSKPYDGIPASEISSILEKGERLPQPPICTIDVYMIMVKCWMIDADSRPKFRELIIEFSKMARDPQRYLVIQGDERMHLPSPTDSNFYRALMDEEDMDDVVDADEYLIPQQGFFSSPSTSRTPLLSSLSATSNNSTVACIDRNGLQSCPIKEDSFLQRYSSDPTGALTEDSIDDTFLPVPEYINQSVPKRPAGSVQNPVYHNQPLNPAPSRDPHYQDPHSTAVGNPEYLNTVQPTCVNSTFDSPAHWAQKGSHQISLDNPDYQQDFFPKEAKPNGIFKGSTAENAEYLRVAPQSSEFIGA

[9] = target: T2, Epidermal growth factor receptor; type: cell-based, PC-9
[10] = target: T1, Epidermal growth factor receptor; type: cell-based, PC-9/ER1
[11] = target: T4, Epidermal growth factor receptor (Homo sapiens, UniProt P00533, L858R/T790M); type: cell-based, NCI-H1975
[12] = Aqueous kinetic solubility of compound in PBS buffer at pH 7.4 at 100 uM incubated for 24 hrs by LC/CLND analysis; type: physicochemical; details: read-out: Kinetic_solubility
Method in brief: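 Kinetic aqueous solubility measured at pH 7.4.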

[13] = target: T4, Epidermal growth factor receptor; experiment: Inhibition of human EGFR T790M/L858R double mutant assessed as apparent inhibition constant using Fl-EEPLYWSFPAKKK-CONH2 as peptide substrate preincubated for 30 mins followed by addition of substrate and measured after 30 mins by Morrison plot analysis; details: read-out: Ki(app)

Chain of Epidermal growth factor receptor (Homo sapiens, UniProt P00533, L858R) (P00533 25-1210 L858R limits assumed): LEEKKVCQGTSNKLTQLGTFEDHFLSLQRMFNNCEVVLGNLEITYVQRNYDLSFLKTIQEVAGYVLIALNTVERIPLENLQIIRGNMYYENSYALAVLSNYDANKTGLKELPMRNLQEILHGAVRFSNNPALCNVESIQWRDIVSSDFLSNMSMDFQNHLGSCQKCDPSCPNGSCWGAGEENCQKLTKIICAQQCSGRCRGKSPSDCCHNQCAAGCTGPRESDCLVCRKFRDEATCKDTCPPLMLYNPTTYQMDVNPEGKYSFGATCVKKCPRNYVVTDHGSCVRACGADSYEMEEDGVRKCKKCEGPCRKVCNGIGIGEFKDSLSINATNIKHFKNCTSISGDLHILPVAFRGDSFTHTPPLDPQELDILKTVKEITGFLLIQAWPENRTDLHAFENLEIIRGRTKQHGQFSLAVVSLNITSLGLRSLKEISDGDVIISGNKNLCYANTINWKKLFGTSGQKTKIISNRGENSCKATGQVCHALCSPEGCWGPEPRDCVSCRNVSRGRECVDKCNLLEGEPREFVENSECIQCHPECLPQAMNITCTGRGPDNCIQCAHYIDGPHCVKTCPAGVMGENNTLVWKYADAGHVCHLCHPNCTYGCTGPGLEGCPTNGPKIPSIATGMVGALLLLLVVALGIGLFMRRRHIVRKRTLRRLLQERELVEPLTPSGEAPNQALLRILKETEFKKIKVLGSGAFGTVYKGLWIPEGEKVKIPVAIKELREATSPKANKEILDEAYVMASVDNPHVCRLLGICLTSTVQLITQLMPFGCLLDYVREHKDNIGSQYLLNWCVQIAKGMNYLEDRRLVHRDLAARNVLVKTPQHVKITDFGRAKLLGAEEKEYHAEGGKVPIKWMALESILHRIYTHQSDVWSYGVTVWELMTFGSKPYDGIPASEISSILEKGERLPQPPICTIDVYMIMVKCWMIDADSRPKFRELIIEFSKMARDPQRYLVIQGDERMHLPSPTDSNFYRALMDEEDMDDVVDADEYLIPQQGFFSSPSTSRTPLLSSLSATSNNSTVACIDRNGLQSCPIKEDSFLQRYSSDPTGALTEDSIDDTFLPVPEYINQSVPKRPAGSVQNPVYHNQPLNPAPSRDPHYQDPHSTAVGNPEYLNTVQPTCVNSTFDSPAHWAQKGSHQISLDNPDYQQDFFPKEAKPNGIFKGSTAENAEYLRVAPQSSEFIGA
T4 sequence (P00533 25-1210 T790M/L858R limits assumed): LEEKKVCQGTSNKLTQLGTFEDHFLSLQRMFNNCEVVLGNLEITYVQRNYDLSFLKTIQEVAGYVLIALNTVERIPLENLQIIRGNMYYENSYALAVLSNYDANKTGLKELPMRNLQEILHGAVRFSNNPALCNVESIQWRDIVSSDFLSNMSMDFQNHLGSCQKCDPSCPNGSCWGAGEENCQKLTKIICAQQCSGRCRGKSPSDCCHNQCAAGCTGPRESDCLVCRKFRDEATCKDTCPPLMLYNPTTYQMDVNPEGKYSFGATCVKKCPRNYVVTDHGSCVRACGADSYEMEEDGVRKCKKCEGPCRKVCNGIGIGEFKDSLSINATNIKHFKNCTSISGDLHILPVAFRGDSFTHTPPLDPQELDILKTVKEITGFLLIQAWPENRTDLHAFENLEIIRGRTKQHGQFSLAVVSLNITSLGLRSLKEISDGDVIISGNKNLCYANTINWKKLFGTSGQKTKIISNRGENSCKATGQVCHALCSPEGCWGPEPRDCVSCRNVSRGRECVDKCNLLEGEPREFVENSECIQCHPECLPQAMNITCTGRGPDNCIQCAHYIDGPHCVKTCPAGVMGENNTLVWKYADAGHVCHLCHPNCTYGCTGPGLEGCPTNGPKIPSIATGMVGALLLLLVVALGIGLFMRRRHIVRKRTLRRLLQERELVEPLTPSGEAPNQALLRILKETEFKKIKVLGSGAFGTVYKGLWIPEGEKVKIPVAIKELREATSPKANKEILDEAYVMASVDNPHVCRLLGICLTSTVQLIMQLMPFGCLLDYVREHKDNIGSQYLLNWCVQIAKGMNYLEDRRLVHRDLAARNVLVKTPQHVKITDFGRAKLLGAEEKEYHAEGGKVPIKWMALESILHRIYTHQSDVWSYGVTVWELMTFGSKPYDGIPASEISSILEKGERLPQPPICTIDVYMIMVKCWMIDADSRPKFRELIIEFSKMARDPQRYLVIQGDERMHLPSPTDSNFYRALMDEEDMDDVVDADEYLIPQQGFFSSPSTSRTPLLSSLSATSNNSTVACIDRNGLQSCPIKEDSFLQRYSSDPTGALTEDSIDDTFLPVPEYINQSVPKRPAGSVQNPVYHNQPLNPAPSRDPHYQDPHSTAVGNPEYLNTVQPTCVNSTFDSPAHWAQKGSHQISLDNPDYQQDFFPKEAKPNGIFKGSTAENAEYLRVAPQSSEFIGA
T2 sequence (P00533 whole entry, looked up, stated change not applied): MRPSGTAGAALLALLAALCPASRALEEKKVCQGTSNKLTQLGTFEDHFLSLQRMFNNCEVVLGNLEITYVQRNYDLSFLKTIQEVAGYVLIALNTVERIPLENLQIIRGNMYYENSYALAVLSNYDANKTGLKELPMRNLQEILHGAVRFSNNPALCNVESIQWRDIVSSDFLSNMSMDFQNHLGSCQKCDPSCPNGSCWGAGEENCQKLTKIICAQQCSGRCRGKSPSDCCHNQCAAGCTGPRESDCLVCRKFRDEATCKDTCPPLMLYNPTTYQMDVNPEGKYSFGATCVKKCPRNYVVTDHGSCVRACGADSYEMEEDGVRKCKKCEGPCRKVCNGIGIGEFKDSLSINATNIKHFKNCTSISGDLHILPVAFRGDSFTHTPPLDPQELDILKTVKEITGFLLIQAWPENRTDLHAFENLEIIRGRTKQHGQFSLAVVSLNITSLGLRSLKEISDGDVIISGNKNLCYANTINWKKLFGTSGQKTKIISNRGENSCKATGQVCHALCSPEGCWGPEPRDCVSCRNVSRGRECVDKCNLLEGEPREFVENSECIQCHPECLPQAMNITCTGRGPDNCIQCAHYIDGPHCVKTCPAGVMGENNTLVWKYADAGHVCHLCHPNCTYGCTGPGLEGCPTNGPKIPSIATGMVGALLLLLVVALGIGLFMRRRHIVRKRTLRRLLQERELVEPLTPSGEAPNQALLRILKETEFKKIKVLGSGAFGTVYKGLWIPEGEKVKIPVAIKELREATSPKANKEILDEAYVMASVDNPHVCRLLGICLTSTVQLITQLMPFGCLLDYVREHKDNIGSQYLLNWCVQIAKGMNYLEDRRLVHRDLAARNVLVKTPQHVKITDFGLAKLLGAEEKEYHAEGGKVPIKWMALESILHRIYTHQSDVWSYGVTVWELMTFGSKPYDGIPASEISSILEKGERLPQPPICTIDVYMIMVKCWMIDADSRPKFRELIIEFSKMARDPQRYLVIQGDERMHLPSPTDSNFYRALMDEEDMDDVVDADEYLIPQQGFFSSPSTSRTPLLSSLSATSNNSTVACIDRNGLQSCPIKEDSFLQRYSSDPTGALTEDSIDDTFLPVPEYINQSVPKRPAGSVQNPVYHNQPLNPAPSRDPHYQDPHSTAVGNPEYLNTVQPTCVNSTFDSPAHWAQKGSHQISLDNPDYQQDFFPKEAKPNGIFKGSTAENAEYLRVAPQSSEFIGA

SMILES | Papp A→B [1] [×10⁻⁶ cm/s] | CLhep predicted [2] [mL/min/kg] | CLhep predicted [3] [mL/min/kg] | Ki [4] [nM] | Ki [5] [nM] | Ki [6] [nM] | Ki [7] [nM] | IC50 [8] [nM] | IC50 [9] [nM] | IC50 [10] [nM] | IC50 [11] [nM] | solubility kinetic at 24 h, 100 µM [12] [µM] | Ki [13] [nM]
Cc1nc2cnc(Nc3ccnc(-c4cnn(S(=O)(=O)C5CC5)c4)n3)cc2n1C(C)C | 21 | 4 | 7.7 | 1.8 | 43 | 12 | 55 | – | – | – | – | – | –
CC(C)n1nc(N2CCOCC2)c2cnc(Nc3ccnc(-c4cnn(S(=O)(=O)C5CC5)c4)n3)cc21 | 12 | 6.7 | 9.3 | – | – | – | 10 | 850 | 76 | 19 | 74 | 1 (≈ 0.51 µg/mL) | 2.1
COC1CCN(c2nccc(Nc3cc4c(cn3)c(C(N)=O)cn4C(C)C)n2)CC1 | 26 | – | – | 27 | 363 | 323 | 167 | – | – | – | – | 3 (≈ 1.23 µg/mL) | 5.3
CC[C@@H](C)n1nc(N2CC(C(C)(C)O)C2)c2cnc(Nc3ccnc(-c4cnn(S(=O)(=O)C5CC5)c4)n3)cc21 | 19 | 7.8 | 9.9 | – | – | – | – | 580 | 57 | 15 | 40 | 2 (≈ 1.1 µg/mL) | –
Cc1nc2cnc(Nc3ccnc(-c4cnn(CC5CC5)c4)n3)cc2n1C(C)C | – | – | – | – | – | – | 1200 | – | – | – | – | – | 34
CC(C)n1cc(C(=O)NC2COC2)c2cnc(Nc3ccnc(-c4cnn(S(=O)(=O)C5CC5)c4)n3)cc21 | 2.3 | – | – | 2 | 6.4 | 2 | 4.6 | – | – | – | – | 7 (≈ 3.66 µg/mL) | 1.1
CO[C@H]1CCN(c2nccc(Nc3cc4c(cn3)nc(C)n4C(C)C)n2)C[C@H]1F | – | – | – | 41 | 608 | 1800 | 896 | – | – | – | – | – | 3.6
COC1CCN(c2nccc(Nc3cc4c(cn3)c(C(N)=O)nn4C(C)C)n2)CC1 | – | – | – | – | – | – | > 100 | – | – | – | – | – | –
CC(C)n1nc(N)c2cnc(Nc3ccnc(-c4cnn(S(=O)(=O)C5CC5)c4)n3)cc21 | 16 | 8.4 | 13 | – | – | – | 8.2 | 3900 | 80 | 14 | 64 | 2 (≈ 0.879 µg/mL) | 0.79
